# An excerpt weighted towards active compounds, which were near 2.3% of everything screened.
# MEKK3 PB1 HTS: modulators (inhibitors or enhancers) of MEK5 binding to human MEKK3 PB1 domain; Q99759; bead-based flow cytometry, Alexa488-MEK5 binding to MEKK3; actives lie on both sides; 0 = blocked by unlabeled MEK5, 100 = vehicle; binding response (% of control), % at 10 µM; 1.4% of 290,000 active; AID 1529;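 active = binding response more than 3 SD above or below the average of its plate-row segment, actives on both sides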;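 also: Alexa488 bead fluorescence after subtracting the streptavidin-only scavenger bead signal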
# Target sequence (Q99759 whole entry, looked up, the tested form may be a part): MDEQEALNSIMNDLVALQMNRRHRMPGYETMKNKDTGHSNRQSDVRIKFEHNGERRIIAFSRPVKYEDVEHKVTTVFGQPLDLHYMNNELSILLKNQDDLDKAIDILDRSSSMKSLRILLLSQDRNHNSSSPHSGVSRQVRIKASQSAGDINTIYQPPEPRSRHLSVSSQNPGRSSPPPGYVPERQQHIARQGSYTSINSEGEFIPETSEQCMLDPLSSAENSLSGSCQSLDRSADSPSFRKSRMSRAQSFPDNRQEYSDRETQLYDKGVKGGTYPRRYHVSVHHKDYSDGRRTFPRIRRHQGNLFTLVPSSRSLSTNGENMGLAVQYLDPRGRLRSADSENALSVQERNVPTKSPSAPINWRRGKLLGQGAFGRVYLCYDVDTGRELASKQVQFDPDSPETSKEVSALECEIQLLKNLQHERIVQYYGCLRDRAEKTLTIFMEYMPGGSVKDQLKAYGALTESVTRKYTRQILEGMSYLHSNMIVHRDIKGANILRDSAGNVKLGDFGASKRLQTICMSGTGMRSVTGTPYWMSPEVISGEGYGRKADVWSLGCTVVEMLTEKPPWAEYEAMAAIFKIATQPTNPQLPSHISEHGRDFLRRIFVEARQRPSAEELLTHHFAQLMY
# MEKK2wt PB1 HTS: raises or lowers MEK5 binding to wildtype human MEKK2 PB1 domain; bead flow cytometry, Alexa488-MEK5 binding to MEKK2 WT; actives lie on both sides; AID 1531; 1.1% of 290,000 active; binding response (% of control), % at 10 µM; in the data active = binding response below about 67% or above about 130%
# MEKK2 mut-MEK5: signal of MEK5 binding to mutant human MEKK2 PB1 domain; bead flow cytometry, Alexa488-MEK5 binding to MEKK2 mutant; percent response, % at 10 µM; 0.35% of 290,000 active; in the data active = percent response above about 24%, passing the limit was not always enough
# Arrestin-AP2 inh: human beta-arrestin and AP2 interaction inhibition. FITC-arrestin peptide / GST-AP2 beads, flow cytometry; AP2 beta2 appendage carries R879A mutation. 0.31% of 340,000 active. inhibition, % at 10 µM;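 active = inhibition above a set limit, near 3 SD of compounds lacking own fluorescence, cut at about 54% in these data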;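 also: plate controls were DMSO wells for no effect and 5 µM unlabelled arrestin peptide for full effect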
#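 test system = AP2 appendage R879A on GSH beads | buffer or medium = PBS plus Tween 20 (0.05%) and BSA (0.1%) | incubation = 12 min plus 1 h, RT | detection = bead flow cytometry, FITC channel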
# MEKK2wt confirm: raises or lowers MEK5 binding to wildtype human MEKK2, retest | shares compounds with MEKK3 PB1 HTS | bead flow cytometry, Alexa488-MEK5 binding to MEKK2 WT; actives lie on both sides | binding response (% of control), % at 10 µM | 2.4% of 5,900 active | AID 1892; in the data active = binding response below about 16% or above about 210%; inactive = in between
# MEKK2mut-MEK5: signal of MEK5 binding to mutant human MEKK2, retest. shares compounds with MEKK3 PB1 HTS. bead flow cytometry, Alexa488-MEK5 binding to MEKK2 mutant. percent response, % at 10 µM. 2% of 5,900 active; in the data active = percent response mostly above about 71%, no sharp cut-off; inactive = mostly below about 38%;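 also: higher means compound restores mutant binding toward wildtype level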
# MEKK3-MEK5 inh: confirmation of inhibitors of MEK5 binding to human MEKK3; shares compounds with MEKK3 PB1 HTS; bead flow cytometry, Alexa488-MEK5 binding to MEKK3; active compounds read low; binding response (% of control), % at 10 µM; 1.8% of 5,900 active; AID 1894;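 active = binding response below 72% of control, or above a set upper limit, though filed actives all read lower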;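 also: 100% = DMSO only wells and 0% = binding blocked by excess unlabeled MEK5; lower values mean stronger disruption of MEK5 binding to MEKK3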
# Numbers without * were called inactive; . = not tested or not shown; [ ] = remark or other dose.
SMILES,MEKK3 PB1 HTS,MEKK2wt PB1 HTS,MEKK2 mut-MEK5,Arrestin-AP2 inh,MEKK2wt confirm,MEKK2mut-MEK5,MEKK3-MEK5 inh
CCOc1ccc(Nc2cc(C)nc3c(C)cccc23)cc1,103,114,5,19,.,.,.
C=CCNC(=O)c1ccc(-c2ccc([N+](=O)[O-])cc2)o1,194*,113,1,11,103,-6,101
O=C(CNc1ccccc1)N/N=C/c1ccc2c(c1)OCO2,135*,104,-1,0,105,5,103
O=C(Nc1ccc(N2CCOCC2)cc1)C1CCCCC1,82*[inhibitor],78,-3,-2,100,-1,105
C=CCN1C(=O)C(CC(=O)Nc2ccc(OCCC)cc2)N(CCCN2CCN(Cc3ccccc3)CC2)C1=S (configuration not stated),111,183*,42,11,148,22,110
COc1cc(C(=O)NC2CCN(CC(=O)Nc3cccc(C)c3C)CC2)cc(OC)c1OC,104,104,3,-3,.,.,.
Brc1ccc(-c2nc3ncccn3c2NC2CCCCC2)o1,129*,123,8,14,101,4,102
CCc1ccccc1NC(=O)NC1CCCCCCC1,102,98,0,12,.,.,.
COC(=O)/C(=C/c1ccc2c(c1)c1ccccc1n2C)NC(=O)c1ccccc1,73*[inhibitor],99,-1,4,105,-1,105
O=C(O)COc1ccccc1Cc1ccccc1,102,103,5,4,.,.,.
Cc1ccc(C)n1-c1ccc(C(=O)NCc2ccncc2)cc1,50*[inhibitor],65,-15,-25,103,0,103
COc1ccc(CNC(=O)COC(=O)c2ccc(OCC3CCCO3)cc2)cc1 (configuration not stated),.,.,.,-3,.,.,.
COc1cccc(OCCOCCOc2ccc(C)cc2[N+](=O)[O-])c1,146*,109,0,-21,97,-2,102
CCCc1nnc(NC(=O)C2CCN(C(=O)C3CC(=O)N(c4ccc(C)cc4)C3)CC2)s1 (configuration not stated),101,97,-4,13,.,.,.
CC1Cc2ccccc2N1S(=O)(=O)c1cccc(C(=O)NCCCn2ccnc2)c1 (configuration not stated),106,112,13,24,.,.,.
O=c1[nH]c(Nc2ccc3c(c2)OCCO3)nnc1Cc1ccc(Cl)cc1,129*,106,3,1,94,-8,97
COC(=O)C1=C(C)NC2=C(C(=O)CC(c3cccs3)C2)C1c1ccsc1 (configuration not stated),101,99,-2,11,.,.,.
CCC1OC2(C)OC(=N)C1(C#N)C(C#N)(C#N)C2c1ccccc1 (configuration not stated),112,105,-1,-6,.,.,.
Cc1nc2ccc(-c3nc4ccc(N)cc4[nH]3)cc2[nH]1,25*[inhibitor],.,.,-7,104,12,98
O=C(CCc1nnc(CCCCc2ccccc2)o1)NCCCc1cccnc1,66,9.0*[inhibitor],-19,-1,102,4,106
CCOC(=O)c1sc2ccccc2c1NC(=O)c1coc2ccccc2c1=O,139*,96,-1,1,101,-1,102
CCN(C(=O)C(C)OC(=O)c1nn(-c2ccccc2C(F)(F)F)cc1O)c1ccccc1 (configuration not stated),.,.,.,-5,.,.,.
CNC[C@H](CC1CCCCC1)NC[C@H](CO)NCCc1cccc(C(F)(F)F)c1,104,152*,6,3,156,39,109
O=C(Nc1ccc(S(=O)(=O)Nc2nccs2)cc1)c1cnc(Cl)c(Cl)c1,46*[inhibitor],54,-8,1,104,-2,103
Cc1sc2ncnc(SCC#N)c2c1C,90,93,-7,0,.,.,.
SMILES,MEKK3 PB1 HTS,MEKK2wt PB1 HTS,MEKK2 mut-MEK5,Arrestin-AP2 inh,MEKK2wt confirm,MEKK2mut-MEK5,MEKK3-MEK5 inh
O=C(c1cccc(C(=O)N2CCN(c3ncccn3)CC2)c1)N1CCN(c2ncccn2)CC1,.,.,.,-4,.,.,.
CCOC(=O)c1cc(CC)sc1/N=C/C1=C(O)CC(C)(C)CC1=O,136*,109,1,0,103,-3,100
CCOc1ccc(NC(=O)CC2C(=O)N(c3ccc(OC)c(Cl)c3)C(=S)N2C2CC2)cc1 (configuration not stated),102,100,-3,-3,.,.,.
Cc1ccc(Cl)cc1NC(C#N)c1ccccc1 (configuration not stated),129*,115,24,11,104,-1,102
CCN1C(=O)/C(=C/C=C2/Sc3ccccc3N2CCO)SC1=S,74,71,-7,-4,.,.,.
CCCN(CCC)S(=O)(=O)c1ccc(NC(=O)Cc2cccs2)cc1,100,100,1,0,.,.,.
O=C(O)c1cc(O)ccc1NC(=O)c1cccc2ccccc12,132*,122,26,12,100,-3,103
Cc1cc(NC(=O)CSCC(=O)N2CCN(c3ccccc3)CC2)no1,.,.,.,-9,.,.,.
O=C(CNC(=O)OCc1ccccc1)NC1CCCCCC1,86,103,0,2,.,.,.
COc1ccccc1N(CC(=O)NC1CCCC1)C(=O)CCCC(=O)Nc1ccccn1,102,101,-2,5,.,.,.
CCOC(=O)c1ccc(-n2c(C)nc3c(cnn3-c3ccccc3Cl)c2=O)cc1,124*,117,5,6,96,-7,103
O=C(NC(Cc1ccccc1)C(=O)O)/C(=C\c1ccccc1)NC(=O)c1ccc(Br)o1 (configuration not stated),101,104,-1,21,.,.,.
CC(=O)Nc1ccc(N2C(=O)CSC2c2ccccc2[N+](=O)[O-])cc1 (configuration not stated),100,100,2,48,.,.,.
O=c1c(/C=C(\O)c2ccccc2)nc2ccccc2n1-c1ccccc1,81*[inhibitor],58*[inhibitor],-19,12,66,-18,85
O=C(COc1ccc(Br)cc1)Nc1cc(S(=O)(=O)N2CCCCC2)ccc1N1CCCCC1,139*,106,0,-3,101,-1,101
CN1CCN(/N=C/c2ccc(N(c3ccccc3)c3ccccc3)cc2)CC1,106,153*,16,-12,151,34,98
Cc1cccc(C(=O)N/C(=C\c2ccco2)C(=O)N2CCCCCC2)c1,103,101,7,-21,.,.,.

# Screening results deposited in PubChem by NMMLSC.
